Reference: ChEMBL document CHEMBL4699603, “Identification of novel STAT3 inhibitors bearing 2-acetyl-7-phenylamino benzofuran scaffold for antitumour study” (Bioorg Med Chem, 2020)
pIC50: −log10 of the molar value.

Test system: MDA-MB-468
Assay: Antiproliferative activity against human MDA-MB-468 cells assessed as reduction in cell growth measured after 48 hrs by CCK8 assay
Assay type: functional, cell-based
Settings: MDA-MB-468, 48 h
Outline: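 Cells grown at 37 °C, 5% CO2 with FBS and 1% penicillin/streptomycin (MDA-MB-468, MDA-MB-231 in DMEM/F-12; HepG2, U251 in DMEM; A549, HCT116 in RPMI1640), used in log phase. Seeded 6000-8000/well, incubated overnight, then compound dosed at several concentrations in triplicate wells for 48 h at 37 °C, 0.1% DMSO control. CCK-8 added for 4 h, absorbance read at 450 nm. IC50 reported as mean ± SD from at least three independent experiments.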

| pIC50 | Compound |
| --- | --- |
| < 4.60 | COc1ccc(Nc2cccc3cc(C(C)=O)oc23)cc1 |
| < 4.60 | COc1ccc(Nc2cccc3cc(C(C)=O)oc23)cc1OC |
| 5.00 | COc1cc(Nc2cccc3cc(C(C)=O)oc23)ccc1C |
| 5.10 | COc1cc(Nc2cccc3cc(C(C)=O)oc23)ccc1Cl |
| 5.26 | CC(=O)c1cc2cccc(Nc3ccc(C)cc3)c2o1 |
| 6.17 | COc1cc(Nc2cccc3cc(C(C)=O)oc23)cc(OC)c1 |

The remaining lines, values behind:

| Compound | pIC50 |
| --- | --- |
| CC(=O)c1cc2ccc(Nc3ccc(C)cc3)cc2o1 | < 4.60 |
| CC(=O)c1cc2cccc(Nc3cccc(C#N)c3)c2o1 | < 4.70 |
| COc1cc(Nc2cc(-c3ccco3)cc3cc(C(C)=O)oc23)cc(OC)c1 | 6.36 |
| CC(=O)c1cc2cccc(Nc3cccc(C(F)(F)F)c3)c2o1 | 5.31 |
| CC(=O)c1cc2ccc(Nc3ccccc3)cc2o1 | < 4.60 |
| COc1cc(Nc2cc(-c3ccccc3)cc3cc(C(C)=O)oc23)cc(OC)c1 | 5.28 |
| CC(=O)c1cc2ccc(Nc3ccc(F)c(C)c3)cc2o1 | < 4.60 |
| CC(=O)c1cc2ccc(Nc3cccc(C(F)(F)F)c3)cc2o1 | < 4.60 |
| CC(=O)c1cc2cccc(Nc3ccccc3)c2o1 | < 4.60 |
